Bioassay records deposited in PubChem by Sanford-Burnham Center for Chemical Genomics.
This is a sample that favours compounds with a hit; in the whole collection about 0.77% have one here.
hIAP act: human IAP activators, primary screen, biochemical, luminescence, uHTS. Intestinal-type alkaline phosphatase (Homo sapiens), P09923. purified human IAP, CDP-Star luminescence, 30 min; active compounds read high; 1 = vehicle-only enzyme, 0 = enzyme-free background. activation factor at 10 µM. 330,000 tested, 0.16% active. AID 2524, 2010;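 active = activation factor of the enzyme at least 2-fold when tested at 20 µM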
Target sequence (P09923 whole entry, looked up): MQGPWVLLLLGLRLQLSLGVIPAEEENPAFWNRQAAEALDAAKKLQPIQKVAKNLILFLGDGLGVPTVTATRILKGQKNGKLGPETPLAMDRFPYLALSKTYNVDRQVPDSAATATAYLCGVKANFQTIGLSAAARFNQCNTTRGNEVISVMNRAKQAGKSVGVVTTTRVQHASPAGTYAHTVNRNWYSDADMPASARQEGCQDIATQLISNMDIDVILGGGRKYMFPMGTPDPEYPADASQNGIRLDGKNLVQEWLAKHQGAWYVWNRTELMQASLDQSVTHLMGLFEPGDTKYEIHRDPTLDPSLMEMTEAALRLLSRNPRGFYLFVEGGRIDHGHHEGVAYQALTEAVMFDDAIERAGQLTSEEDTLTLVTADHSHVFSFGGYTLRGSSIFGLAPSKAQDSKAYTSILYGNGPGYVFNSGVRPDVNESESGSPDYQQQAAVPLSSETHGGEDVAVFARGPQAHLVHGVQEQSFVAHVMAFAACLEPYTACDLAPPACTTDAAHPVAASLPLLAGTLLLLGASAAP
hIAP inh: human IAP inhibitors, primary screen, biochemical, luminescence, uHTS; Intestinal-type alkaline phosphatase (Homo sapiens), P09923; purified IAP, CDP-Star luminescence, 30 min; inhibition, % at 10 µM; 330,000 tested, 0.12% active;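 active = inhibition reaching a set limit with compound at 10 µM in the primary screen, cut at about 35% in these data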
mIAP activ: activators of mouse IAP, primary screen, biochemical, luminescence, uHTS. activation factor at 10 µM. 330,000 tested, 0.24% active. intestinal alkaline phosphatase [Mus musculus]. muIAP, CDP-Star luminescence, 30 min; active compounds read high; 1 = vehicle-only enzyme signal, 0 = enzyme-free wells;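 active = activation factor of at least 2 at 20 µM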
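Assay system: mouse IAP enzyme; Reagent: CDP-Star chemiluminescent phosphatase substrate; Compound: DMSO-dissolved test compounds; Incubation: 30 min, room temperature; Technique: luminescence from enzymatic CDP-Star hydrolysis; Controls: DMSO-only wells and no-enzyme negative control.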
mIAP inh: inhibitors of mouse IAP, primary screen, biochemical, luminescence, uHTS; intestinal alkaline phosphatase [Mus musculus]; inhibition, % at 10 µM; 330,000 tested, 0.2% active; purified mouse IAP, CDP-Star luminescence, 30 min;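 active = inhibition of at least 40% at 10 µM in the primary screen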
bIAP activator: bovine intestinal alkaline phosphatase activators, primary screen, biochemical, bovine IAP, CDP-star luminescence. alkaline phosphatase, intestinal [Bos taurus]. purified bovine IAP, 30 min; active compounds read high; fold of DMSO-control signal, blank-subtracted. activation factor at 20 µM. 200,000 tested, 0.17% active;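 active = activation factor of 2 or more at 20 µM, a signal rise over negative controls twice the positive control's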
bIAP inh: bovine intestinal alkaline phosphatase inhibitors, primary screen, selectivity assay for TNAP inhibitor project, biochemical, bovine IAP, CDP-star luminescence; alkaline phosphatase, intestinal [Bos taurus]; purified bovine IAP, 30 min; inhibition, % at 20 µM; 190,000 tested, under 10 active; AID 1019, 2008;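 active = over 50% inhibition of intestinal alkaline phosphatase at 20 µM in the single-dose screen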
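Assay system: bovine IAP enzyme; medium: DEA buffer 100 mM, pH 9.8, with MgCl2 1.0 mM, ZnCl2 0.02 mM; doses: 20 µM single dose; incubation: enzyme reaction for 30 min at room temperature; detection: CDP-star luminescence signal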
mIAP inh conf: inhibitors of mouse IAP, confirmation, biochemical, luminescence, single concentration; shares compounds with mIAP inh; purified mouse IAP, CDP-Star luminescence, 30 min; inhibition, % at 10 µM; 11,000 tested, 4.7% active; AID 434971, 2010;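 active = inhibition of at least 40% at 10 µM in either of the two replicates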
Each line names hits and unclear results; the compound was inactive in the other large screens (follow-up assays come after a bar, where shown).

Cc1onc(-c2ccccc2)c1CNC(=O)Nc1cccc(Cl)c1	mIAP activ 4.02 (no result: bIAP activator, bIAP inh) | mIAP inh conf inactive
O=C(NC1CCCC1)c1sc(=S)n2c1[nH]c(=O)c1ccccc12	none
Oc1ccc(-c2csc(Nc3ccccn3)n2)cc1O	mIAP inh 61.9 (no result: bIAP activator, bIAP inh) | mIAP inh conf 76.6
CC1CCCC(NC(=O)NC(=O)COC(=O)c2ccc(O)cc2O)C1C (centres undefined)	none (no result: bIAP activator, bIAP inh)
COc1ccc2[nH]c3c(NCc4ccco4)ncnc3c2c1	none
O=C(COC(=O)c1ccccc1)Nc1ncc([N+](=O)[O-])s1	mIAP inh 67.4 (no result: bIAP activator, bIAP inh) | mIAP inh conf 72.2
O=C(Nc1ccnn1C1CCN(Cc2ccc(CO)o2)CC1)c1ccccc1	none (no result: bIAP activator, bIAP inh)
FC(F)Sc1ccc(NC(=S)NC(c2ccccc2)c2ccccc2)cc1	mIAP activ 12 | mIAP inh conf inactive
COc1ccc(C)cc1-n1c(SCC(=O)NC2CC2)nc2ccccc2c1=O	none (no result: bIAP activator, bIAP inh)
COc1cccc(CNS(=O)(=O)c2c(C(=O)N3CCCC3)c(C)n(C)c2C)c1	none (no result: bIAP activator, bIAP inh)
COc1cc(/C=C/[N+](=O)[O-])ccc1OC(=O)c1cc2ccccc2oc1=O	mIAP inh 58 (no result: bIAP activator, bIAP inh) | mIAP inh conf 49
S=C(NCc1ccccc1)NC1CCSc2ccccc21 (centres undefined)	mIAP activ 4.42 (no result: bIAP activator, bIAP inh) | mIAP inh conf inactive
CCc1ccc(N2CSC3=C(C#N)C(c4cccs4)CC(=O)N3C2)cc1 (centres undefined)	none
CC(=O)NN1C(=O)/C(=C\c2ccc(O)cc2)SC1=S	none (no result: bIAP inh)
O=C(CCNS(=O)(=O)c1ccc2[nH]c(=O)oc2c1)Nc1ccccc1	mIAP inh 41 (no result: bIAP activator, bIAP inh) | mIAP inh conf 54
COc1cc(NC(=O)COc2ccc(-n3cnnn3)cc2)cc(OC)c1OC	none (no result: bIAP activator, bIAP inh)
O=C(Nc1ccc2c(c1)CCC2)Nc1ccc(F)cc1F	none (no result: bIAP activator, bIAP inh)
O=C1/C(=C\c2ccco2)NC(=S)N1c1ccccc1	none
Cc1ccc(NS(=O)(=O)c2ccc3[nH]c(=O)oc3c2)cc1Cl	none (no result: bIAP activator, bIAP inh)
CC1CN(S(=O)(=O)c2cccc(C(=O)OC(C)C(=O)NC3CCCCC3C)c2)CC(C)O1 (centres undefined)	none (no result: bIAP activator, bIAP inh)
OC[C@@H]1[C@@H](c2ccc(Cl)cc2)C(c2cccc(Cl)c2)=NN1c1ccccc1	mIAP activ 2.33 (no result: hIAP act, hIAP inh, bIAP activator, bIAP inh) | mIAP inh conf inactive
O=C1NC(=Nc2ccc(O)cc2)S/C1=C/c1ccco1	mIAP inh 57 | mIAP inh conf 77
COC(=O)c1cc(S(=O)(=O)N(C)Cc2ccco2)c[nH]1	none (no result: bIAP activator, bIAP inh)
Cc1cccc(-n2c(SCc3ccc([N+](=O)[O-])cc3)nnc2-c2c[nH]c3ccccc23)c1	none
CC(Cc1cccs1)NC(=O)Nc1ccccc1 (centres undefined)	none
CCSc1nnc(NC(=O)CSc2sc3c(O)cc(=O)[nH]c3c2C#N)s1	none (no result: bIAP activator, bIAP inh)
Cc1csc(NC(=O)CSc2sc3c(O)cc(=O)[nH]c3c2C#N)n1	mIAP inh 47 (no result: bIAP activator, bIAP inh) | mIAP inh conf 68
COc1ccc2oc(C(=O)N(C)CCOc3ccccc3)c(C)c2c1	none (no result: bIAP activator, bIAP inh)
O=S(=O)(c1cc(O)ccc1O)c1cccc2c(S(=O)(=O)c3cc(O)ccc3O)cccc12	mIAP inh 65 (no result: bIAP activator, bIAP inh) | mIAP inh conf 58
CN(CC(=O)Nc1cccc(Cl)c1)S(=O)(=O)c1ccc2[nH]c(=O)oc2c1	mIAP inh 58 (no result: bIAP activator, bIAP inh) | mIAP inh conf 74
C#CCOCCOCCOCCNc1nc(N2CCN(C(=O)CCCCCCCCCCNC(=O)[C@H]([C@@H](C)CC)n3cc(CCCCCN)nn3)CC2)nc(N2CCN(C(=O)CCCCCCCCCCNC(=O)[C@H]([C@@H](C)CC)n3cc(CCCCN=C(N)N)nn3)CC2)n1	mIAP activ 18 (no result: bIAP activator, bIAP inh) | mIAP inh conf inactive
COc1cccc(NC(=O)Nc2ccc(C(C)(C)C)cc2)c1	mIAP activ 4.4 | mIAP inh conf inactive
Cc1ccc(-c2csc3ncnc(N4CCN(S(=O)(=O)c5cccs5)CC4)c23)cc1	none (no result: bIAP activator, bIAP inh)
CCCn1ncc(CN2CCC(C(=O)Nc3cccc(-c4cccc(F)c4)c3)CC2)c1C	mIAP activ 5.3 (no result: bIAP activator, bIAP inh) | mIAP inh conf inactive
Cc1oc(-c2ccc(Cl)cc2)cc1-c1nn2c(-c3ccoc3C)nnc2s1	mIAP inh 41.4 | mIAP inh conf 49.1
NS(=O)(=O)c1cccc(NC(=O)CSc2nnc(-c3ccncc3)n2C2CC2)c1	mIAP inh 50 (no result: bIAP activator, bIAP inh) | mIAP inh conf 58
O=C(Nc1nc(-c2ccccc2)cs1)Nc1ccc(F)cc1F	none
COc1ccc(-c2nc(CN3CCN(C(=O)c4ccco4)CC3)c(C)o2)c(OC)c1C	none (no result: bIAP activator, bIAP inh)
O=C(COc1ccc2oc(-c3ccccc3)cc(=O)c2c1)Nc1ccccc1	none
CC(=O)NN1C(=O)/C(=C/c2ccc(Br)o2)SC1=S	mIAP inh 67 | mIAP inh conf 75
CC(C)CC(=O)NC(NC(=S)Nc1sc2c(c1C#N)CCCC2)C(Cl)(Cl)Cl (centres undefined)	mIAP inh 41 | mIAP inh conf 41
CS(=O)c1ccccc1COC(=O)Nc1cccc(Cl)c1 (centres undefined)	none
Cc1ccc(NC(=O)CCNS(=O)(=O)c2ccc3[nH]c(=O)oc3c2)cc1F	mIAP inh 42 (no result: bIAP activator, bIAP inh) | mIAP inh conf 51
COc1ccc(CCN2C(=O)/C(=C\c3ccco3)SC2=S)cc1OC	mIAP inh 41.6 | mIAP inh conf 45.4
O=S(=O)(O)c1cc(O)ccc1O	none (no result: bIAP activator, bIAP inh)
O=S(=O)(Nc1cc(Sc2cccc3cccnc23)c(O)c2ccccc12)c1ccccc1	none (no result: hIAP act, hIAP inh, mIAP activ, mIAP inh)
COc1ccc(C2CC(c3ccccc3Cl)=NN2c2ccc(S(N)(=O)=O)cc2)cc1 (centres undefined)	mIAP activ 2.2 (no result: hIAP act, hIAP inh, bIAP activator, bIAP inh) | mIAP inh conf inactive
Cc1nn(Cc2c(Cl)cccc2Cl)c(C)c1NC(=O)c1cn(-c2ccccc2)nc1-c1ccccc1	mIAP activ 2.46 | mIAP inh conf inactive
O=C1NC(=Nc2ccc3ccccc3c2)S/C1=C/c1ccco1	mIAP inh 56 | mIAP inh conf 57
O=[N+]([O-])c1c(NCc2ccco2)ccc2nonc12	mIAP inh 41 (no result: bIAP activator, bIAP inh) | mIAP inh conf 51
S=c1[nH]nc(-c2cc(-c3ccco3)[nH]n2)n1-c1ccccc1Cl	mIAP inh 57.2 | mIAP inh conf 74.2
O=c1ncn(-c2cccc(Cl)c2)c2ccccc12	none (no result: bIAP activator, bIAP inh)
CC(NC(=O)Nc1ccc(Cl)c(Cl)c1)C(c1ccccc1)N1CCOCC1 (centres undefined)	mIAP activ 4.3 | mIAP inh conf inactive
O=C(CCc1ccccc1Cl)Nc1cccc(S(=O)(=O)N2CCCC2)c1	none (no result: bIAP activator, bIAP inh)
O=C(Nc1cccc(Cl)c1)Nc1cc(S(=O)(=O)N2CCCCC2)ccc1Cl	mIAP activ 3.57 | mIAP inh conf inactive
